Measured values from ChEMBL document CHEMBL4350998, “Design, synthesis, and structure-activity relationship studies of l-amino alcohol derivatives as broad-spectrum antifungal agents” (Eur J Med Chem, 2019).
Values after ≈ are worked out from the molar mass of the structure shown.

What was measured:
Candida albicans [1] = test: Antifungal activity against Candida albicans SC5314; assay type: functional
Cryptococcus neoformans = test: Antifungal activity against Cryptococcus neoformans CGMCC 2.3161 assessed as inhibition of visible microbial growth by NCCLS protocol based method; assay type: functional
Procedure, shortened: (§1)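 Compounds dissolved in DMSO and serially diluted into growth medium. MIC was read as the lowest concentration that inhibited visible fungal growth.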

Aspergillus fumigatus = test: Antifungal activity against Aspergillus fumigatus CGMCC 3.7795 assessed as inhibition of visible microbial growth by NCCLS protocol based method; assay type: functional; procedure, shortened: as §1
Candida albicans [2] = test: Antifungal activity against Candida albicans CPCC 400523 assessed as inhibition of visible microbial growth by NCCLS protocol based method; assay type: functional
Candida albicans [3] = test: Antifungal activity against Candida albicans ATCC SC5314 assessed as inhibition of visible microbial growth by NCCLS protocol based method; assay type: functional; procedure, shortened: as §1
Candida tropicalis = test: Antifungal activity against Candida tropicalis CGMCC 2.3739 assessed as inhibition of visible microbial growth by NCCLS protocol based method; assay type: functional; procedure, shortened: as §1
[4] = Cytotoxicity in human A549 cells assessed as reduction in cell viability at 0.08 uM/L incubated for 24 hrs by MTT assay relative to control; assay type: cell-based; details: read-out: INH
Procedure, shortened: (§2)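 A549 cells were seeded at 3000 cells/well and preincubated for 16 h at 37 °C, 5% CO2. Medium was then replaced with fresh medium holding compound (DMSO stock diluted to final 0.08, 0.4, 2.0, 10 or 50 μM/L). Exposure lasted 24 h at 37 °C, 5% CO2, followed by MTT for 4 h and absorbance at 490 nm. Results are given as % inhibition.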

[5] = Cytotoxicity in human A549 cells assessed as reduction in cell viability at 0.40 uM/L incubated for 24 hrs by MTT assay relative to control; assay type: cell-based; details: read-out: INH; procedure, shortened: as §2
[6] = Cytotoxicity in human A549 cells assessed as reduction in cell viability at 50 uM/L incubated for 24 hrs by MTT assay relative to control; assay type: cell-based; details: read-out: INH; procedure, shortened: as §2
Candida albicans [7] = test: Antifungal activity against fluconazole-resistant Candida albicans Strain CaR assessed as inhibition of visible microbial growth by NCCLS protocol based method; assay type: functional
Procedure, shortened: (§3)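 Broth dilution MIC against clinical fluconazole-resistant C. albicans isolates from AIDS patients. Compounds dissolved in DMSO and serially diluted into growth medium. MIC was taken as the lowest concentration that inhibits visible fungal growth. Fluconazole and itraconazole served as positive controls.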

[8] = Cytotoxicity in human A549 cells assessed as reduction in cell viability at 10 uM/L incubated for 24 hrs by MTT assay relative to control; assay type: cell-based; details: read-out: INH; procedure, shortened: as §2
Candida albicans [9] = test: Antifungal activity against fluconazole-resistant Candida albicans Strain 17# assessed as inhibition of visible microbial growth by NCCLS protocol based method; assay type: functional; procedure, shortened: as §3
[10] = Stability in human plasma assessed as parent compound remaining at 100 uM after 60 mins LC/MS/MS analysis relative to control; assay type: ADME, cell-free; details: read-out: Stability
Procedure, shortened: (§4)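 Thawed human plasma was cleared at 4000 rpm and spiked from a 100 μM dosing solution to a final 2 μM, in duplicate, at 37 °C. Propantheline served as positive control. Sampling at 0, 10, 30, 60 and 120 min into ACN/MeOH stop solution with tolbutamide and labetalol internal standards. After centrifugation, supernatant was diluted with water and run by LC/MS/MS. % remaining was taken from the analyte/IS peak-area ratio, with no standard curve.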

[11] = Cytotoxicity in human A549 cells assessed as reduction in cell viability at 2 uM/L incubated for 24 hrs by MTT assay relative to control; assay type: cell-based; details: read-out: INH; procedure, shortened: as §2
[12] = Stability in human plasma assessed as parent compound remaining at 100 uM after 120 mins LC/MS/MS analysis relative to control; assay type: ADME, cell-free; details: read-out: Stability; procedure, shortened: as §4
[13] = target: T1, Lanosterol 14-alpha demethylase (Candida albicans (strain SC5314 / ATCC MYA-2876) (Yeast), UniProt P10613); test: Inhibition of CYP51 in Candida albicans ATCC SC5314 assessed as lanosterol level at 0.5 ug/ml incubated for 16 hrs by GC/MS analysis (reference value: 0%); design: scale not given: the % may be the effect or the level left; details: candida albicans sc5314, 16 h
T1 sequence (P10613 whole entry): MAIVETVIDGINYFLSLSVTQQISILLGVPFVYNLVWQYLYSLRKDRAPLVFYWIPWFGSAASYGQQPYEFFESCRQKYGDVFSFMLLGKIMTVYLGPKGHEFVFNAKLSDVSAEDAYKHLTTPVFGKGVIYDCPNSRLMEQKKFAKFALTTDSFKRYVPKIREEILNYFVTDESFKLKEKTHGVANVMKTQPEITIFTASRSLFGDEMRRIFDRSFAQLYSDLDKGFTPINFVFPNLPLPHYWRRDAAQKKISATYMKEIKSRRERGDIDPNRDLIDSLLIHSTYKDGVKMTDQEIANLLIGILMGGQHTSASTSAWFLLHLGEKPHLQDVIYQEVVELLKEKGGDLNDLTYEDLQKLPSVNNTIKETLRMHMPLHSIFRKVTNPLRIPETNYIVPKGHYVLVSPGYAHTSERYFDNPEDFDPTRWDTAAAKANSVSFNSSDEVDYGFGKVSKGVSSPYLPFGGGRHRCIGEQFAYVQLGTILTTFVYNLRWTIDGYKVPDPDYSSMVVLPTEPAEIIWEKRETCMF

[14] = target: T1, Lanosterol 14-alpha demethylase; test: Inhibition of CYP51 in Candida albicans ATCC SC5314 assessed as ergosterol level at 2 ug/ml incubated for 16 hrs by GC/MS analysis (reference value: 100%); design: scale not given: the % may be the effect or the level left; details: candida albicans sc5314, 16 h
[15] = target: T1, Lanosterol 14-alpha demethylase; test: Inhibition of CYP51 in Candida albicans ATCC SC5314 assessed as lanosterol level at 0.13 ug/ml incubated for 16 hrs by GC/MS analysis (reference value: 0%); design: scale not given: the % may be the effect or the level left; details: candida albicans sc5314, 16 h
[16] = target: T1, Lanosterol 14-alpha demethylase; test: Inhibition of CYP51 in Candida albicans ATCC SC5314 assessed as eburicol level at 8 ug/ml incubated for 16 hrs by GC/MS analysis (reference value: 0%); design: scale not given: the % may be the effect or the level left; details: candida albicans sc5314, 16 h
[17] = target: T1, Lanosterol 14-alpha demethylase; test: Inhibition of CYP51 in Candida albicans ATCC SC5314 assessed as obtusifoliol level at 0.13 ug/ml incubated for 16 hrs by GC/MS analysis (reference value: 0%); design: scale not given: the % may be the effect or the level left; details: candida albicans sc5314, 16 h
[18] = target: T1, Lanosterol 14-alpha demethylase; test: Inhibition of CYP51 in Candida albicans ATCC SC5314 assessed as ergosterol level at 0.5 ug/ml incubated for 16 hrs by GC/MS analysis (reference value: 100%); design: scale not given: the % may be the effect or the level left; details: candida albicans sc5314, 16 h
[19] = target: T1, Lanosterol 14-alpha demethylase; test: Inhibition of CYP51 in Candida albicans ATCC SC5314 assessed as eburicol level at 0.13 ug/ml incubated for 16 hrs by GC/MS analysis (reference value: 0%); design: scale not given: the % may be the effect or the level left; details: candida albicans sc5314, 16 h
[20] = target: T1, Lanosterol 14-alpha demethylase; test: Inhibition of CYP51 in Candida albicans ATCC SC5314 assessed as eburicol level at 2 ug/ml incubated for 16 hrs by GC/MS analysis (reference value: 0%); design: scale not given: the % may be the effect or the level left; details: candida albicans sc5314, 16 h
[21] = target: T1, Lanosterol 14-alpha demethylase; test: Inhibition of CYP51 in Candida albicans ATCC SC5314 assessed as lanosterol level at 2 ug/ml incubated for 16 hrs by GC/MS analysis (reference value: 0%); design: scale not given: the % may be the effect or the level left; details: candida albicans sc5314, 16 h
[22] = target: T1, Lanosterol 14-alpha demethylase; test: Inhibition of CYP51 in Candida albicans ATCC SC5314 assessed as lanosterol level at 8 ug/ml incubated for 16 hrs by GC/MS analysis (reference value: 0%); design: scale not given: the % may be the effect or the level left; details: candida albicans sc5314, 16 h
[23] = target: T1, Lanosterol 14-alpha demethylase; test: Inhibition of CYP51 in Candida albicans ATCC SC5314 assessed as obtusifoliol level at 0.5 ug/ml incubated for 16 hrs by GC/MS analysis (reference value: 0%); design: scale not given: the % may be the effect or the level left; details: candida albicans sc5314, 16 h
[24] = target: T1, Lanosterol 14-alpha demethylase; test: Inhibition of CYP51 in Candida albicans ATCC SC5314 assessed as ergosterol level at 8 ug/ml incubated for 16 hrs by GC/MS analysis (reference value: 100%); design: scale not given: the % may be the effect or the level left; details: candida albicans sc5314, 16 h
[25] = target: T1, Lanosterol 14-alpha demethylase; test: Inhibition of CYP51 in Candida albicans ATCC SC5314 assessed as eburicol level at 0.5 ug/ml incubated for 16 hrs by GC/MS analysis (reference value: 0%); design: scale not given: the % may be the effect or the level left; details: candida albicans sc5314, 16 h
[26] = target: T1, Lanosterol 14-alpha demethylase; test: Inhibition of CYP51 in Candida albicans ATCC SC5314 assessed as ergosterol level at 0.13 ug/ml incubated for 16 hrs by GC/MS analysis (reference value: 100%); design: scale not given: the % may be the effect or the level left; details: candida albicans sc5314, 16 h
[27] = target: T1, Lanosterol 14-alpha demethylase; test: Inhibition of CYP51 in Candida albicans ATCC SC5314 assessed as obtusifoliol level at 8 ug/ml incubated for 16 hrs by GC/MS analysis (reference value: 0%); design: scale not given: the % may be the effect or the level left; details: candida albicans sc5314, 16 h
[28] = target: T1, Lanosterol 14-alpha demethylase; test: Inhibition of CYP51 in Candida albicans ATCC SC5314 assessed as obtusifoliol level at 2 ug/ml incubated for 16 hrs by GC/MS analysis (reference value: 0%); design: scale not given: the % may be the effect or the level left; details: candida albicans sc5314, 16 h
[29] = target: T1, Lanosterol 14-alpha demethylase; test: Inhibition of CYP51 in Candida albicans ATCC SC5314 assessed as change in sterol components incubated for 16 hrs by GC/MS analysis; details: candida albicans sc5314, 16 h

SMILES | MIC (Cryptococcus neoformans) | MIC (Aspergillus fumigatus) | MIC (Candida albicans [2]) | MIC (Candida albicans [3]) | MIC (Candida tropicalis) | cytotoxicity at 24 h, 0.08 µM [4] | cytotoxicity at 24 h, 0.4 µM [5] | cytotoxicity at 24 h, 50 µM [6] | MIC (Candida albicans [7]) | cytotoxicity at 24 h, 10 µM [8] | MIC (Candida albicans [9]) | remaining at 1 h, 100 µM [10] | cytotoxicity at 24 h, 2 µM [11] | remaining at 2 h, 100 µM [12] | Activity [13] | Activity [14] | Activity [15] | Activity [16] | Activity [17] | Activity [18] | other results
CC(C)OC(=O)C(Cn1ccnc1)NC(=O)c1ccc(-c2ccccc2)cc1 (centres undefined) | 2 µg/mL | > 64 µg/mL | 0.25 µg/mL | < 0.03 µg/mL | < 0.06 µg/mL |  |  |  |  |  |  |  |  |  |  |  |  |  |  |  | MIC (Candida albicans [1]): 0.03 µg/mL (≈ 0.0795 µM)
CC[C@H](C)[C@@H](Cn1ccnc1)NC(=O)c1ccc(-c2ccccc2)cc1F | 1 µg/mL | 2 µg/mL | < 0.03 µg/mL | < 0.03 µg/mL | < 0.03 µg/mL | 1.2% | 1% | 14% | 4 µg/mL | 3.1% | 2 µg/mL | 113% | 1.2% | 86.3% |  |  |  |  |  |  | 
CC[C@H](C)[C@@H](Cn1ccnc1)NC(=O)c1ccc(-c2ccccc2F)cc1F | 1 µg/mL | 2 µg/mL | 0.06 µg/mL | < 0.03 µg/mL | < 0.03 µg/mL | 5.4% | 6.6% | 13.9% | 8 µg/mL | 8.3% | 2 µg/mL | 114% | 7.3% | 92.6% | 21% | 6.5% | 2% | 44.9% | 0% | 36% | Activity [19]: 0%; Activity [20]: 49.7%; Activity [21]: 20%; Activity [22]: 23.8%; Activity [23]: 12.2%; Activity [24]: 0%; Activity [25]: 30.8%; Activity [26]: 98%; Activity [27]: 31.3%; Activity [28]: 23.8%
OC(Cn1cncn1)(Cn1cncn1)c1ccc(F)cc1F [FLUCONAZOLE] | 4 µg/mL | > 64 µg/mL | 1 µg/mL | 0.5 µg/mL | 1 µg/mL |  |  |  | > 64 µg/mL |  | > 64 µg/mL |  |  |  | 9.9% | 17.2% | 2.3% | 39.9% | 0% | 90.1% | Activity [19]: 0%; Activity [20]: 37.1%; Activity [21]: 28%; Activity [22]: 22.9%; Activity [23]: 0%; Activity [24]: 0%; Activity [25]: 0%; Activity [26]: 97.7%; Activity [27]: 37.2%; Activity [29]: Dose-dependent effect; Activity [28]: 17.7%
